Results from ChEMBL document CHEMBL4616671, “Identification of N-Phenyl-7H-pyrrolo[2,3-d]pyrimidin-4-amine Derivatives as Novel, Potent, and Selective NF-κB Inducing Kinase (NIK) Inhibitors for the Treatment of Psoriasis” (J Med Chem, 2020).

How the values were obtained:
[1] = target: T1, Mitogen-activated protein kinase kinase kinase 14 (Homo sapiens, UniProt Q99558); assay: Inhibition of recombinant N-terminal GST-fused human NIK (319 to 947 residues) expressed in baculovirus expression system incubated for 120 mins in presence of ATP by ADP-glo based luminescence assay
How it was run: (§1)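 ADP-Glo luminescence assay with recombinant human MAP3K14. Buffer: Tris pH 7.5, 2 mM DTT, 2 mM MgCl₂, 100 µM Na₃VO₄, 0.02 mg/mL BSA, 5% DMSO; ATP 10 µM. Reaction 120 min at room temperature; ADP-Glo reagent 40 min, then detection reagent 40 min. Mean ± SD from two independent experiments.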
Target sequence in this assay (Q99558 whole entry, the tested form may be a part): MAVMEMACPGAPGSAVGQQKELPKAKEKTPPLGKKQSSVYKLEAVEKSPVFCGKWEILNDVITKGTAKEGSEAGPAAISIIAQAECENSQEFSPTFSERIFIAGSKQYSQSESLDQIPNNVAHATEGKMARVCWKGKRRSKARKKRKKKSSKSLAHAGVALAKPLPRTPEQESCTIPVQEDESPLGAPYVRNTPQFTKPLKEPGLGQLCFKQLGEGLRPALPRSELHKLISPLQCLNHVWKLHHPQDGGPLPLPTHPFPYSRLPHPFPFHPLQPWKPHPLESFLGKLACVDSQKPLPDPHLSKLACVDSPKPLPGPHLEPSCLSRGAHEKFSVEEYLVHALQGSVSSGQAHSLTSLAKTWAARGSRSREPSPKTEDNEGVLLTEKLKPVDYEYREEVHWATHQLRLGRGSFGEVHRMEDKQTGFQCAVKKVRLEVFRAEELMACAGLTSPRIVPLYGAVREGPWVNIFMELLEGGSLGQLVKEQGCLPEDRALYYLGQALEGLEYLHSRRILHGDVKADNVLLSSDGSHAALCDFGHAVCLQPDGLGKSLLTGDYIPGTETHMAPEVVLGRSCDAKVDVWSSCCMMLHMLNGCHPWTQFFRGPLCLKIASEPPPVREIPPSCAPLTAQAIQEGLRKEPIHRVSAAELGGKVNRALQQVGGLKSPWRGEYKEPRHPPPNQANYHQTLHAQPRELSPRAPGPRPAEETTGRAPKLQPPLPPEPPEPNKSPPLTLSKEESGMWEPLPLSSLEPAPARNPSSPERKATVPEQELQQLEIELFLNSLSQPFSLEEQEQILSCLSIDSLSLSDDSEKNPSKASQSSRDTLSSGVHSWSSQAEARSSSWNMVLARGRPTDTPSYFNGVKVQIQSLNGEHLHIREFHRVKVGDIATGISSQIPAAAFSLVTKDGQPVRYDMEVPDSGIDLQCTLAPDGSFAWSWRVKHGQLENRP

J774 = assay: Antiinflammatory activity in mouse J774 cells assessed as inhibition of LPS-induced NO production at 1 uM preincubated for 2 hrs followed by LPS stimulation and measured after 22 hrs by Griess reagent based assay relative to control; type: functional
How it was run: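 J774 macrophages seeded at 2*10^4 cells/mL, 24 h at 37 °C 5% CO₂; compound in DMSO at 1 µM, 3 replicate wells, 2 h pre-incubation, then LPS at 1 ug/mL final for 22 h. Supernatant nitrite read with Griess reagent at 540 nm against a sodium nitrite standard curve. Inhibition % = (model − compound)/(model − control) NO ×100; mean ± SD, three independent experiments.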

T-cell [2] = assay: Antiinflammatory activity in mouse T cells assessed as inhibition of conA-induced induced T cell proliferation at 2 uM incubated for 48 hrs by CCK8 assay relative to control; type: functional
T-cell [3] = assay: Antiinflammatory activity in mouse T cells assessed as inhibition of conA-induced induced T cell proliferation at 0.4 uM incubated for 48 hrs by CCK8 assay relative to control; type: functional
[4] = Intrinsic clearance in human liver microsomes assessed per mg of protein incubated for 10 mins followed by potassium phosphate buffer addition and measured after 5 to 60 mins by LC-MS/MS analysis; type: ADME, Microsome; conditions: read-out: CLH
How it was run: (§2)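 Rat, dog, monkey or human liver microsomes pre-incubated with compound at 37 °C for 10 min; reaction started after pre-warming and stopped at 5, 15, 30, 60 min with chilled quench containing tolbutamide and labetalol. No-cofactor control in 100 mM potassium phosphate for 60 min. LC-MS/MS analysis; first-order fit: k = −slope, T1/2 = 0.693/k, CLint = k/microsomal protein concentration.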

[5] = target: T1, Mitogen-activated protein kinase kinase kinase 14; assay: Inhibition of NIK in human BEAS2B cells assessed as reduction in LPS-induced IL-6 level preincubated for 8 hrs followed by LPS stimulation and measured after 24 hrs by ELISA; type: cell-based
How it was run: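 BEAS-2B cells were grown in DMEM with 10% FBS, seeded at 5000 cells/well, and cultured 24 h at 37 °C in 5% CO2. Compounds were given at 7 concentrations from 10 μM to 0.014 μM (3 replicate wells), with dexamethasone as positive control. After 8 h, LPS (20 μg/mL solution) was added for 24 h. Supernatant IL-6 was read by human IL-6 ELISA; two biological replicates.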
Target sequence in this assay (Q99558 whole entry, looked up, the tested form may be a part): as the sequence (Q99558 whole entry, the tested form may be a part) above

[6] = Intrinsic hepatic clearance in monkey; type: ADME, Macaca mulatta; conditions: rhesus monkey, in vivo
How it was run: (§3)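 Scaled from microsomal intrinsic clearance: CLint,in vitro × microsomal protein per g liver × liver weight per kg body weight.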

[7] = Elimination half life in human liver microsomes incubated for 10 mins followed by potassium phosphate buffer addition and measured after 5 to 60 mins by LC-MS/MS analysis; type: ADME, Microsome; conditions: read-out: beta t1/2; how it was run: as §2
[8] = Intrinsic clearance in rat liver microsomes assessed as per mg of protein incubated for 10 mins followed by potassium phosphate buffer addition and measured after 5 to 60 mins by LC-MS/MS analysis; type: ADME, Microsome; conditions: read-out: CLH; how it was run: as §2
[9] = Intrinsic clearance in dog liver microsomes assessed as per mg of protein incubated for 10 mins followed by potassium phosphate buffer addition and measured after 5 to 60 mins by LC-MS/MS analysis; type: ADME, Canis lupus familiaris, Microsome; conditions: read-out: CLH; how it was run: as §2
[10] = Elimination half life in dog liver microsomes incubated for 10 mins followed by potassium phosphate buffer addition and measured after 5 to 60 mins by LC-MS/MS analysis; type: ADME, Canis lupus familiaris, Microsome; conditions: read-out: beta t1/2; how it was run: as §2
[11] = Elimination half life in monkey liver microsomes incubated for 10 mins followed by potassium phosphate buffer addition and measured after 5 to 60 mins by LC-MS/MS analysis; type: ADME, Macaca mulatta, Microsome; conditions: rhesus monkey, read-out: beta t1/2; how it was run: as §2
[12] = Intrinsic clearance in monkey liver microsomes assessed as per mg of protein incubated for 10 mins followed by potassium phosphate buffer addition and measured after 5 to 60 mins by LC-MS/MS analysis; type: ADME, Macaca mulatta, Microsome; conditions: rhesus monkey, read-out: CLH; how it was run: as §2
[13] = Intrinsic hepatic clearance in human; type: ADME; how it was run: as §3
[14] = Elimination half life in rat liver microsomes incubated for 10 mins followed by potassium phosphate buffer addition and measured after 5 to 60 mins by LC-MS/MS analysis; type: ADME, Microsome; conditions: read-out: beta t1/2; how it was run: as §2
[15] = Intrinsic hepatic clearance in dog; type: ADME, Canis lupus familiaris; conditions: in vivo; how it was run: as §3
[16] = Intrinsic hepatic clearance in rat; type: ADME; conditions: in vivo; how it was run: as §3
[17] = target: T1, Mitogen-activated protein kinase kinase kinase 14; assay: Inhibition of NIK (unknown origin); how it was run: as §1
Target sequence in this assay (Q99558 whole entry, the tested form may be a part): as above

T-cell [18] = assay: Growth inhibition of mouse T cells at 10 uM after 48 hrs by CCK8 assay; type: cell-based
How it was run: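 Unstimulated mouse splenic T cells exposed to compound at 10 µM. Growth read by CCK-8 absorbance; […]. Mean ± SD, three independent experiments.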

[19] = target: T1, Mitogen-activated protein kinase kinase kinase 14; assay: Inhibition of recombinant N-terminal GST-fused human NIK (319 to 947 residues) expressed in baculovirus expression system assessed as residual activity at 1 uM incubated for 120 mins in presence of ATP by ADP-glo based luminescence assay relative to control
Target sequence in this assay (Q99558 whole entry, looked up, the tested form may be a part): as the sequence (Q99558 whole entry, the tested form may be a part) above

Row | IC50 [1] [nM] | SMILES | inhibition at 1 µM (J774) [%] | inhibition at 2 µM (T-cell [2]) [%] | inhibition at 0.4 µM (T-cell [3]) [%] | other results
1 | 209 | C[C@@H]1CN(c2ccc(C#CC(C)(O)c3nccs3)cc2Nc2ncnc3[nH]ccc23)CCN1 (some centres not stated) |  |  |  | 
2 | 1380 | CC(O)(C#Cc1ccc(N2CCOCC2)c(Nc2c(F)cnc3[nH]ccc23)c1)c1nccs1 (configuration not stated) |  |  |  | 
3 | 484 | CN(C)CCN(C)c1ccc(C#CC(C)(O)c2nccs2)cc1Nc1ncnc2[nH]ccc12 (configuration not stated) |  |  |  | 
4 | 1270 | OC1(C#Cc2ccc(N3CCOCC3)c(Nc3ncnc4[nH]ccc34)c2)CCCCC1 |  |  |  | 
5 | 34.5 | CCN1CCN(c2ccc(C#CC(C)(O)c3nccs3)cc2Nc2ncnc3[nH]ccc23)CC1 (configuration not stated) | 67.4 | 33.7 | 24.1 | 
6 | 4.7 | CC(O)(C#Cc1ccc2c(c1)N(c1nc(N)ncc1Cl)CC2)c1nccs1 (configuration not stated) | 43.9 | 59.6 | 19 | microsomal CLint [4]: 40.8 µL/min/mg; inhibition [5]: Dose-dependent effect; CLH [6]: 300 mL/min/kg; half-life [7]: 33.9 min; microsomal CLint [8]: 141 µL/min/mg; microsomal CLint [9]: 192 µL/min/mg; half-life [10]: 7.22 min; half-life [11]: 6.66 min; microsomal CLint [12]: 208 µL/min/mg; CLH [13]: 38.6 mL/min/kg; half-life [14]: 9.82 min; CLH [15]: 276 mL/min/kg; CLH [16]: 254 mL/min/kg; Ki [17]: 0.4 nM
7 | 69.2 | C[C@H]1CN(c2ccc(C#CC(C)(O)c3nccs3)cc2Nc2ncnc3[nH]ccc23)CCN1 (some centres not stated) | 62.9 | 49.5 | 38 | 
8 | 47.9 | CC(O)(C#Cc1ccc(N2CCNCC2)c(Nc2ncnc3[nH]ccc23)c1)c1nccs1 (configuration not stated) | 68 | 39.9 | 20.3 | 
9 | 2240 | CC(O)(C#Cc1ccc(N2CCOCC2)c(Nc2ncnc3[nH]ccc23)c1)C1CCCC1 (configuration not stated) |  |  |  | 
10 | 60.1 | CN1CCCN(c2ccc(C#CC(C)(O)c3nccs3)cc2Nc2ncnc3[nH]ccc23)CC1 (configuration not stated) | 67.3 | 47.7 | 35.5 | 
11 | 645 | OC1(C#Cc2ccc(N3CCOCC3)c(Nc3ncnc4[nH]ccc34)c2)CCCC1 |  |  |  | 
12 | 22.5 | CN(C)c1ccc(C#CC(C)(O)c2nccs2)cc1Nc1ncnc2[nH]ccc12 (configuration not stated) |  |  |  | 
13 | 705 | CN1CCC(Oc2ccc(C#CC(C)(O)c3nccs3)cc2Nc2ncnc3[nH]ccc23)CC1 (configuration not stated) |  |  |  | 
14 | 12 | C[C@@](O)(C#Cc1ccc(N2CCOCC2)c(Nc2ncnc3[nH]ccc23)c1)c1nccs1 | 100 | 61.2 | 37.6 | Activity (T-cell [18]): Toxic
15 | 16.2 | CC(O)(C#Cc1ccc(N2CCN(S(=O)(=O)C3CC3)CC2)c(Nc2ncnc3[nH]ccc23)c1)c1nccs1 (configuration not stated) | 37.2 | 32.3 | 16.9 | 
16 | 112 | CC(O)(C#Cc1ccc(OC2CCOCC2)c(Nc2ncnc3[nH]ccc23)c1)c1nccs1 (configuration not stated) | 68.3 | 42.9 | 19.9 | 
17 | 17.8 | CC(=O)N1CCN(c2ccc(C#CC(C)(O)c3nccs3)cc2Nc2ncnc3[nH]ccc23)CC1 (configuration not stated) | 29.3 | 31.5 | 16.2 | 
18 | 8.22 | CCS(=O)(=O)N1CCN(c2ccc(C#CC(C)(O)c3nccs3)cc2Nc2ncnc3[nH]ccc23)CC1 (configuration not stated) | 34.5 | 32.5 | 14 | 

Row | IC50 [1] [nM] | SMILES | inhibition at 1 µM (J774) [%] | inhibition at 2 µM (T-cell [2]) [%] | inhibition at 0.4 µM (T-cell [3]) [%] | other results
19 | 72.4 | COCCN(C)c1ccc(C#CC(C)(O)c2nccs2)cc1Nc1ncnc2[nH]ccc12 (configuration not stated) | 48 | 27.9 | 13.3 | 
20 | 1640 | CC(O)(C#Cc1cccc(Nc2ncnc3[nH]ccc23)c1)c1nccs1 (configuration not stated) |  |  |  | 
21 | 50.4 | CC(O)(C#Cc1ccc(N2CCOCC2)c(Nc2ncnc3[nH]ccc23)c1)c1cccs1 (configuration not stated) |  |  |  | 
22 | 1400 | CC(O)(C(=O)Nc1ccc(N2CCOCC2)c(Nc2ncnc3[nH]ccc23)c1)c1nccs1 (configuration not stated) |  |  |  | 
23 | 136 | C[C@](O)(C#Cc1ccc(N2CCOCC2)c(Nc2ncnc3[nH]ccc23)c1)c1nccs1 | 74.3 | 60.1 | 39.5 | Activity (T-cell [18]): Non-Toxic
24 | 200 | CC(O)(C#Cc1ccc(N2CC3CC2CN3)c(Nc2ncnc3[nH]ccc23)c1)c1nccs1 (configuration not stated) |  |  |  | 
25 |  | O=C(Nc1ccc(N2CCOCC2)c(Nc2ncnc3[nH]ccc23)c1)NC1CCCC1 |  |  |  | Activity [19]: 76.4%
26 |  | O=C(Nc1ccc(N2CCOCC2)c(Nc2ncnc3[nH]ccc23)c1)C1CCCC1 |  |  |  | Activity [19]: 77.3%
27 | 6.59 | CC(O)(C#Cc1ccc(N2CCOCC2)c(Nc2ccnc3[nH]ccc23)c1)c1nccs1 (configuration not stated) | 60.4 | 50.2 | 19 | 
28 | 107 | CC(O)(C#Cc1ccc(N2CCCC2)c(Nc2ncnc3[nH]ccc23)c1)c1nccs1 (configuration not stated) |  |  |  | 
29 | 2710 | CC(C)(O)C#Cc1ccc(N2CCOCC2)c(Nc2ncnc3[nH]ccc23)c1 |  |  |  | 
30 | 8.63 | CC(O)(C#Cc1ccc(N2CCOCC2)c(Nc2ncnc3[nH]ncc23)c1)c1nccs1 (configuration not stated) | 35.9 | 24.7 | 14.8 | 
31 | 179 | CC(O)(C#Cc1ccc(N2CCOCC2)c(Nc2ncnc3sccc23)c1)c1nccs1 (configuration not stated) |  |  |  | 
32 | > 10000 | CC(O)(C#Cc1ccc(N2CCOCC2)c(Nc2c(Cl)cnc3[nH]ccc23)c1)c1nccs1 (configuration not stated) |  |  |  | 
33 | 15.3 | CC(O)(C#Cc1ccc(N2CCC(N3CCOCC3)CC2)c(Nc2ncnc3[nH]ccc23)c1)c1nccs1 (configuration not stated) | 57.7 | 34.5 | 32.2 | 
34 | 11.4 | CC(O)(C#Cc1ccc(N2CCOCC2)c(Nc2ccnc(N)n2)c1)c1nccs1 (configuration not stated) | 58.5 | 31.4 | 27.4 | 
35 | 78.3 | CN1CCN(c2ccc(C#CC(C)(O)c3nccs3)cc2Nc2ncnc3[nH]ccc23)CC1 (configuration not stated) | 78.5 | 43.7 | 33 | 
